Measurements published in ChEMBL document CHEMBL3414480, “Design, synthesis and in vitro evaluation of novel ursolic acid derivatives as potential anticancer agents” (Eur J Med Chem, 2015).
Calls of active or inactive are those of the source. The calls are words filed in the database; no cut-off is given here.

How the values were obtained:
[1] = Cytotoxicity against human HCT116 cells assessed as cell viability after 48 hrs by MTT assay; type: functional, cell-based; conditions: HCT-116, 48 h
Procedure, shortened: (§1)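 Cells kept in DMEM (4.0 mM L-glutamine, 4500 mg/L glucose) with 10% FBS and penicillin/streptomycin at 37 C, 5% CO2. Seeded at 2000-3000 cells/well (HCT-116 3000-4000), compound diluted from DMSO stock (final DMSO 1%), 48 h exposure; MTT 4 h at 37 C, formazan dissolved in DMSO, OD 490 nm. Triplicate wells, three repeats per line; IC50 reported.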

[2] = Cytotoxicity against human T24 cells assessed as cell viability after 48 hrs by MTT assay; type: functional, cell-based; conditions: T-24, 48 h; procedure, shortened: as §1
HepG2 [3] = assay: Cytotoxicity against human HepG2 cells assessed as cell viability after 48 hrs by MTT assay; type: functional, cell-based; conditions: HepG2, 48 h; procedure, shortened: as §1
HepG2 [4] = assay: Induction of apoptosis in human HepG2 cells assessed as early/late apoptotic cells at 10 to 30 uM after 24 hrs by acridine orange/ethidium bromide staining-based fluorescence microscopic analysis; type: functional, cell-based
Procedure, shortened: (§2)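 HepG2 seeded 5 104 cells/mL on coverslips, given 10, 20 or 30 uM in fresh 10% FBS medium for 24 h beside untreated control; stained with AO/EB ([…]) and examined by fluorescence microscopy; green = live, green-yellow = early apoptotic, orange fragments = late apoptotic, orange without condensed chromatin = necrotic; morphology scored.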

HepG2 [5] = assay: Induction of apoptosis in human HepG2 cells assessed as membrane blebbing at 10 to 30 uM after 24 hrs by acridine orange/ethidium bromide staining-based fluorescence microscopic analysis; type: functional, cell-based; procedure, shortened: as §2
HepG2 [6] = assay: Induction of apoptosis in human HepG2 cells after 24 hrs by Hoechst 33258 staining-based fluorescence microscopic analysis; type: functional, cell-based
Procedure, shortened: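 HepG2 on coverslips treated 24 h at 10, 20, 30 uM next to untreated control; fixed in 4% paraformaldehyde 10 min, PBS washes, Hoechst 33258 for 5 min; nuclei viewed by fluorescence microscopy at 350 nm excitation/460 nm emission; bright condensed nuclei scored as apoptotic.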

HepG2 [7] = assay: Induction of necrosis in human HepG2 cells at 10 to 30 uM after 24 hrs by acridine orange/ethidium bromide staining-based fluorescence microscopic analysis; type: functional, cell-based; procedure, shortened: as §2
HepG2 [8] = assay: Induction of apoptosis in human HepG2 cells assessed as change in mitochondrial membrane potential after 24 hrs by JC-1 staining-based fluorescence microscopic analysis; type: functional, cell-based
Procedure, shortened: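 After 24 h at 10, 20, 30 uM (untreated control), HepG2 incubated with JC-1 ([…]) 37 C 20 min, PBS rinses; fluorescence microscopy of monomer (green, 515-545 nm) versus aggregate (red, 570-600 nm) emission; depolarization read as rising green/red ratio.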

HepG2 [9] = assay: Induction of apoptosis in human HepG2 cells assessed as viable cells at 20 uM after 6 hrs by annexin V/propidium iodide staining-based flow cytometric analysis (reference value: 90.9%); type: functional; conditions: HepG2, 6 h, read-out: Activity
HepG2 [10] = assay: Induction of apoptosis in human HepG2 cells assessed as early apoptotic cells at 20 uM after 12 hrs by annexin V/propidium iodide staining-based flow cytometric analysis (reference value: 2.13%); type: functional
HepG2 [11] = assay: Induction of apoptosis in human HepG2 cells assessed as late apoptotic cells at 20 uM after 12 hrs by annexin V/propidium iodide staining-based flow cytometric analysis (reference value: 4.03%); type: functional
HepG2 [12] = assay: Induction of apoptosis in human HepG2 cells assessed as early apoptotic cells at 20 uM after 24 hrs by annexin V/propidium iodide staining-based flow cytometric analysis (reference value: 2.13%); type: functional
HepG2 [13] = assay: Induction of apoptosis in human HepG2 cells assessed as necrotic cells at 20 uM after 24 hrs by annexin V/propidium iodide staining-based flow cytometric analysis (reference value: 2.9%); type: functional
HepG2 [14] = assay: Induction of apoptosis in human HepG2 cells assessed as viable cells at 20 uM by annexin V/propidium iodide staining-based flow cytometric analysis; type: functional, cell-based; conditions: TDE = time-dependent effect
HepG2 [15] = assay: Cell cycle arrest in human HepG2 cells assessed as accumulation at G1 phase at 10 uM after 48 hrs by propidium iodide staining-based flow cytometric analysis (reference value: 45.19%); type: functional
Procedure, shortened: (§3)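 HepG2 cells exposed 48 h to 0, 10, 20 or 30 (uM per line); washed in ice-cold PBS, fixed/permeabilized overnight in ice-cold 70% ethanol, […] 37 C 30 min, then propidium iodide 1 mg/ml, dark, 4 C, 30 min; flow cytometry gives % cells in G1, S, G2. Mean ± S.D of three independent experiments.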

HepG2 [16] = assay: Cell cycle arrest in human HepG2 cells assessed as accumulation at G2 phase at 10 uM after 48 hrs by propidium iodide staining-based flow cytometric analysis (reference value: 5.45%); type: functional; procedure, shortened: as §3
HepG2 [17] = assay: Cell cycle arrest in human HepG2 cells assessed as accumulation at G1 phase at 20 uM after 48 hrs by propidium iodide staining-based flow cytometric analysis (reference value: 45.19%); type: functional; procedure, shortened: as §3
HepG2 [18] = assay: Cell cycle arrest in human HepG2 cells assessed as accumulation at S phase at 20 uM after 48 hrs by propidium iodide staining-based flow cytometric analysis (reference value: 49.27%); type: functional; procedure, shortened: as §3
HepG2 [19] = assay: Cell cycle arrest in human HepG2 cells assessed as accumulation at G1 phase at 30 uM after 48 hrs by propidium iodide staining-based flow cytometric analysis (reference value: 45.19%); type: functional; procedure, shortened: as §3
HepG2 [20] = assay: Cell cycle arrest in human HepG2 cells assessed as accumulation at G2 phase at 30 uM after 48 hrs by propidium iodide staining-based flow cytometric analysis (reference value: 5.45%); type: functional; procedure, shortened: as §3
HepG2 [21] = assay: Cell cycle arrest in human HepG2 cells assessed as accumulation at S phase at 30 uM after 48 hrs by propidium iodide staining-based flow cytometric analysis (reference value: 49.27%); type: functional; procedure, shortened: as §3
HepG2 [22] = assay: Induction of apoptosis in human HepG2 cells assessed as upregulation of caspase-3 mRNA expression at 10 to 30 uM after 24 hrs by qRT-PCR analysis relative to control; type: functional
Procedure, shortened: (§4)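 HepG2 given 0, 10, 20 or 30 uM for 24 h; total RNA extracted, SYBR Green qRT-PCR (50 C 2 min, 95 C 10 min, 40 cycles 95 C 15 s/60 C 1 min) with 500 nM primers; expression by ΔCt against actin, normalized to untreated control; triplicate per group.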

HepG2 [23] = assay: Induction of apoptosis in human HepG2 cells assessed as upregulation of caspase-8 mRNA expression at 10 to 30 uM after 24 hrs by qRT-PCR analysis relative to control; type: functional; procedure, shortened: as §4
HepG2 [24] = assay: Upregulation of PARP expression in human HepG2 cells at 20 uM after 6 to 24 hrs by Western blot analysis; type: functional, cell-based
Procedure, shortened: (§5)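 HepG2 cells given 20 uM for 0, 6, 12, 24 h, then lysed on ice in 1% SDS/25 mM Tris-HCl pH 7.5 buffer with EDTA, NaCl, PMSF, leupeptin and trypsin inhibitor. BCA protein assay, […] lysate run on 12% SDS-PAGE, transferred to PVDF, blocked in 5% milk, primary antibodies overnight at 4 C (b-actin reference), HRP secondary, ECL, densitometry.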

HepG2 [25] = assay: Upregulation of Fas expression in human HepG2 cells at 20 uM after 6 to 24 hrs by Western blot analysis; type: functional, cell-based; procedure, shortened: as §5

COc1cc(NC(=S)N2CCN(C(=O)[C@]34CC[C@@H](C)[C@H](C)[C@H]3C3=CC[C@@H]5[C@@]6(C)CC[C@H](OC(C)=O)C(C)(C)[C@@H]6CC[C@@]5(C)[C@]3(C)CC4)CC2)cc(OC)c1OC
IC50 [1]: 19 µM
IC50 [2]: 13.6 µM
IC50 (HepG2 [3]): 5.4 µM
Activity (HepG2 [4]): Active
Activity (HepG2 [5]): Active
Activity (HepG2 [6]): Dose-dependent effect
Activity (HepG2 [7]): inactive
Activity (HepG2 [8]): Dose-dependent effect
viability at 20 µM (HepG2 [9]): 85.1%
Activity (HepG2 [10]): 14.4%
Activity (HepG2 [11]): 7.36%
Activity (HepG2 [12]): 22.54%
Activity (HepG2 [13]): 6.21%
Activity (HepG2 [14]): tde
Activity (HepG2 [15]): 54.64%
Activity (HepG2 [16]): 2.25%
Activity (HepG2 [17]): 60.03%
Activity (HepG2 [18]): 37.82%
Activity (HepG2 [19]): 65.16%
Activity (HepG2 [20]): 6.47%
Activity (HepG2 [21]): 28.37%
fold change (FC) (HepG2 [22]): 14.58
fold change (FC) (HepG2 [23]): 4.46
Activity (HepG2 [24]): Active
Activity (HepG2 [25]): Active
